One assay concerns the target T1, ER (Homo sapiens, UniProt P03372).
T1 sequence (P03372 1-595): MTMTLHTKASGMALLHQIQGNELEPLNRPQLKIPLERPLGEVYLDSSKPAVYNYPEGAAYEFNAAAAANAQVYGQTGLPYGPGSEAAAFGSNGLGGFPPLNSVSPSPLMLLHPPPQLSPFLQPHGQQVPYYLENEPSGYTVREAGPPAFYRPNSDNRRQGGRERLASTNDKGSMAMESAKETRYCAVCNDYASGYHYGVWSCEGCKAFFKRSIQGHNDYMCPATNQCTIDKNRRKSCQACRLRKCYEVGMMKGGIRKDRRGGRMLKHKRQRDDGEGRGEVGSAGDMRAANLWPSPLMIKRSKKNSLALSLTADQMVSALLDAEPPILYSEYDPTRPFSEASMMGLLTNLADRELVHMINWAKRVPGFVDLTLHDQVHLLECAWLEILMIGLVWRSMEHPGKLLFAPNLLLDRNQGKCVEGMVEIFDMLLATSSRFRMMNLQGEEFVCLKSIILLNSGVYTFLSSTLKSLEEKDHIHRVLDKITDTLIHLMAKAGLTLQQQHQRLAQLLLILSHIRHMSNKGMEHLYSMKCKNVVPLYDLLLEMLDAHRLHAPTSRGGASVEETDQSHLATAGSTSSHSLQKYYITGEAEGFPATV
Kind of assay: ER immunofluorescence in MCF7 cells. It is filed as cell-based. The conditions noted are these: ER green, DAPI blue, compared to controls, Fig. 4C. An outline of the steps: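 MCF7 on ethanol/UV-sterilized coverslips, attached 24 h, then kept in phenol-red-free RPMI with 5% charcoal/dextran FBS. Test compound diluted in that medium, applied as for the western blots. Fixed in 4% PFA, permeabilized with 0.2% Triton X. Blocked in 10% goat serum/0.1% BSA in PBST. Anti-ER 1 h at 37°C, then Alexa Fluor 488 secondary 30 min. DAPI mount, inverted fluorescence microscopy.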

A further assay concerns the target T2, endogenous ER-α (Homo sapiens, UniProt P03372).
T2 sequence (P03372 1-595): T1 sequence (P03372 1-595)
Description: ER degradation in MCF7 cells by western blotting. It is filed as cell-based. The conditions noted are these: western blot; for ER level on treatment with 13 and the proteasome inhibitor epoxomicin: Fig. 4A. On the technique in general: In western blotting, separated proteins are transferred to a membrane and probed.

The next assay deals with MCF7 cells. Kind of assay: Cell viability assay by MTS. Format: cell-based, human. To be noted: 48 hour treatment, Fig. 5B. The method, boiled down: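 MCF7 seeded at 5 × 10³ cells in RPMI 1640 with 10% FBS overnight, then switched to 5% charcoal-dextran FBS RPMI for 24 h before dosing. Test compound was added in DMSO vehicle for 48 h. Viability was read by MTS (CellTiter 96 AQueous One) absorbance at 490 nm. IC50 was fitted by nonlinear sigmoid dose-response regression from at least triplicate results.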

“Also recorded” adds a separate entry of the source.

Take `CC[C@H](C)[C@H](NC(=O)[C@H]([C@@H](C)CC)N(C)C(C)=O)C(=O)N[C@H](C(=O)N[C@@H](CC(C)C)C(=O)[C@@]1(C)CO1)[C@@H](C)O` [epoxomicin, reference compound]: at ER, the “ER level by immunofluorescence” value is “causes the accumulation of the ER”. In addition, at endogenous ER-α, the “ER level on treatment with 13 and the proteasome inhibitor epoxomicin” value is “accumulation of the ER”.
Consider “-Leu-Ala-Nle-Leu-Tyr-Ile-OBzl [compound 17]”, for which, at ER, the “ER level by immunofluorescence” value is given as “does not cause ER degradation”.
For “-Leu-Ala-Pro^OH-Tyr-Ile-OBzl [compound 12]”, on endogenous ER-α (Fig. 4B (text says Fig 4C)), the “ER degradation, dependence on the hydroxyproline residue (pVHL recognition)” value is “effectively causes ER degradation”.
For the compound “-Leu-Ala-Pro^OH-Tyr-Ile-OBzl [compound 13]”, in the assay with MCF7 cells, the “inhibition of proliferation of MCF7 cells” value is listed as “best efficacy; also recorded: most effective”. The “time-dependent ER degradation, treated once” value on endogenous ER-α (between 48 and 72 hours, Fig. 3D) was “stable between 48 and 72 hours”. Further, the “ER level on treatment with 13 and the proteasome inhibitor epoxomicin” value on endogenous ER-α is “proteasome-dependent”. Also, the “ER degradation at even lower doses” value on endogenous ER-α (data not shown) is recorded as “degraded the ER most effectively”.
As to “-Leu-Ala-Pro^OH-Tyr-Ile-OBzl [compound 15]”, the “ER degradation at the highest concentration examined” value on endogenous ER-α (50 μM, 48 hour treatment, Fig. 3B) is recorded as “all PROTACs but 15 showed significant ER degradation”.

Source of the values: PMC3835402 (Molecular bioSystems, 2010).
